Measured values reported in ChEMBL document CHEMBL2057169, “Discovery of novel tricyclic compounds as squalene synthase inhibitors” (Bioorg Med Chem, 2012).

Legend:
[1] = biological target: T1, Squalene synthase (Rattus norvegicus, UniProt Q02769); assay: Inhibition of squalene synthase in rat hepatic cells; assay type: cell-based
T1 sequence (Q02769 whole entry): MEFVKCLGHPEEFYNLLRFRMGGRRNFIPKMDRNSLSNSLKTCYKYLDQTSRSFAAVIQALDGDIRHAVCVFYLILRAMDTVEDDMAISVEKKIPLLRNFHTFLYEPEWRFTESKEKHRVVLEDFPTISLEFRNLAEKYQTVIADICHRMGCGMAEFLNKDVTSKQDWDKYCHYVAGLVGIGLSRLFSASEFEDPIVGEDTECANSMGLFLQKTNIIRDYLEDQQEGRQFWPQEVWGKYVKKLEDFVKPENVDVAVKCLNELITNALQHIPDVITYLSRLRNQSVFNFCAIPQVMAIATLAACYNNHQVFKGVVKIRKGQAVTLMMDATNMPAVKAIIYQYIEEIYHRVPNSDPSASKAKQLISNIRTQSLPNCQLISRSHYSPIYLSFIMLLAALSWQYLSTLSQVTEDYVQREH

[2] = test system: Hepatocyte; assay: Inhibition of cholesterol synthesis in rat hepatocytes assessed as formation of cholesterol using [14C]mevalonolactone as substrate after 1 hr by radioactivity assay; assay type: functional, cell-based
Procedure, shortened: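 Rat hepatocytes isolated by two-step portal-vein perfusion (EGTA buffer, then 0.05% collagenase). Cells were kept if viability was over 80% by trypan blue and seeded at 10^6 cells/well in DMEM with 10% LPDS. Next day they got 5% LPDS medium with inhibitor at 0–3000 nM for 1 h at 37 °C, then [14C]mevalonolactone for 1 h. Lysates were saponified, [14C]cholesterol corrected by [3H]cholesterol recovery and BCA protein, and % inhibition taken versus 0 nM wells. Triplicate wells; three experiments.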

[3] = test system: Rattus norvegicus; assay: Inhibition of cholesterol synthesis in Wistar rat liver assessed as reduction of [14C]-cholesterol level at 3 mg/kg, po administered as single dose measured after 1 hr by liquid scintillation counting; assay type: functional
Procedure, shortened: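 Male Wistar rats, 6 weeks old, n = 4-6, dosed orally at 3 mg/kg in 0.5% methylcellulose, with equimolar NaOH or NaHCO3 added; vehicle-only controls. At 1 h, [14C]mevalonic acid (5 µCi/5 ml/kg) was given ip, and rats were killed 1 h later.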

[4] = test system: marmosets; assay: Lipid lowering effect in marmosets assessed as reduction in plasma total cholesterol level at 100 mg/kg, po administered once daily for 7 days; assay type: functional; conditions: Callitrichinae sp., in Callithrix jacchus, 168 h
Procedure, shortened: (§1)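 Common marmosets, n = 8 per group, matched for body weight and plasma lipids. They were dosed orally at 100 mg/kg in 0.5% methylcellulose (5 ml/kg) once daily for 7 days. Nonfasted blood was drawn before dosing and the morning after the last dose. HDL was precipitated, then its cholesterol assayed enzymatically; non-HDL = total minus HDL cholesterol. Change was expressed relative to pre-values.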

[5] = test system: marmosets; assay: Lipid lowering effect in marmosets assessed as reduction in plasma HDL-cholesterol level at 100 mg/kg, po administered once daily for 7 days; assay type: functional; conditions: Callitrichinae sp., in Callithrix jacchus, 168 h; procedure, shortened: as §1
[6] = test system: marmosets; assay: Lipid lowering effect in marmosets assessed as reduction in plasma non HDL-cholesterol level at 100 mg/kg, po administered once daily for 7 days; assay type: functional; conditions: Callitrichinae sp., in Callithrix jacchus, 168 h; procedure, shortened: as §1
[7] = test system: marmosets; assay: Lipid lowering effect in marmosets assessed as reduction in plasma triglyceride level at 100 mg/kg, po administered once daily for 7 days; assay type: functional; conditions: Callitrichinae sp., in Callithrix jacchus, 168 h; procedure, shortened: as §1

| IC50 [1] [µM] | SMILES | IC50 [2] [µM] | inhibition in vivo at 3 mg/kg [3] [%] | inhibition in vivo at 100 mg/kg [4] [%] | inhibition in vivo at 100 mg/kg [5] [%] | inhibition in vivo at 100 mg/kg [6] [%] | inhibition in vivo at 100 mg/kg [7] [%] |
| --- | --- | --- | --- | --- | --- | --- | --- |
| 0.0013 | COc1cccc([C@H]2O[C@H](CCn3ccc(CC(=O)O)n3)c3cccn3-c3ccc(Cl)cc32)c1OC | 0.058 | 64 | 27 | -10 | 52 | 16 |
| 0.0014 | COc1cccc([C@H]2O[C@H](CCC(=O)N3CCC[C@H](C(=O)O)C3)c3cccn3-c3ccc(Cl)cc32)c1OC | 0.07 | 53 | 9 | -21 | 23 | 21 |
| 0.0011 | COc1cccc([C@H]2O[C@H](CCn3nnc(CC(=O)O)n3)c3cccn3-c3ccc(Cl)cc32)c1OC | 0.036 | 86 | 14 | 6 | 21 | 12 |
